Several values for one entry are separate records, joined by “and”; a condition that tells them apart may be missing. Equal entries are not always repeated.
Test system: HEK-293T
Assay: Multiplex assay against HEK293T;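 for Population Tubulin-Different-Phenotype (%): share of the cells with healthy nuclei that show this phenotype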
Format: toxicity, cell-based
Conditions: human
Procedure, shortened: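 Imaging took place on a CQ1 microscope at 37°C and 5% CO2 once compound had been added to live cells stained at seeding with Hoechst33342, BioTracker Green Microtubule Cytoskeleton Dye, MitoTracker Red and Annexin V Alexa Fluor 680. CellPathfinder machine-learning gating classed cells as Hoechst high-intensity objects or normal cells, classed normal cells as having healthy, pyknosed or fragmented nuclei, and classed pyknosed cells as mitotic or apoptotic. Tubulin, mitochondrial-mass and membrane-permeability phenotypes are per cents of the healthy-nucleus cells.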

[1] = 12 h, 1 µM, compound concentration 1 uM, replicate 1
[2] = 12 h, 1 µM, compound concentration 1 uM, replicate 2
[3] = 12 h, 10 µM, compound concentration 10 uM, replicate 1
[4] = 12 h, 10 µM, compound concentration 10 uM, replicate 2
[5] = 24 h, 1 µM, compound concentration 1 uM, replicate 1
[6] = 24 h, 1 µM, compound concentration 1 uM, replicate 2
[7] = 24 h, 10 µM, compound concentration 10 uM, replicate 1
[8] = 24 h, 10 µM, compound concentration 10 uM, replicate 2
[9] = 48 h, 10 µM, compound concentration 10 uM, replicate 1
[10] = 48 h, 10 µM, compound concentration 10 uM, replicate 2

Structure (SMILES): c1ccc(-c2oc3ncnc(NC[C@@H]4CCCO4)c3c2-c2ccccc2)cc1
- Population Apoptotic (%) [1]: 20%
- Population Fragmented Nuclei (%) [1]: 13% and 15%
- Population Healthy Nuclei (%) [1]: 57% and 66%
- Population Hoechst High Intensity Objects (%) [1]: 11% and 13%
- Population Mitotic Cells (%) [1]: 79%
- Population Normal (%) [1]: 88% and 86%
- Population Pyknosed Nuclei (%) [1]: 28% and 17%
- Total Cell Count [1]: 692 and 563
- Population Healthy Nuclei (%) [2]: 74% and 83%
- Population Hoechst High Intensity Objects (%) [2]: 2% and 1%
- Population Mitotic Cells (%) [2]: 86% and 97%
- Population Normal (%) [2]: 97% and 98%
- Total Cell Count [2]: 938 and 1825
- Population Apoptotic (%) [3]: 72%
- Population Fragmented Nuclei (%) [3]: 14%
- Population Healthy Nuclei (%) [3]: 25%
- Population Hoechst High Intensity Objects (%) [3]: 17%
- Population Membrane Permeable-Phenotype (%) [3]: 3%
- Population Mitochondria Different-Phenotype (%) [3]: 98%
- Population Mitotic Cells (%) [3]: 27%
- Population Normal (%) [3]: 82%
- Population Pyknosed Nuclei (%) [3]: 59%
- Population Tubulin-Different-Phenotype (%) [3]: 98%
- Total Cell Count [3]: 263
- Population Apoptotic (%) [4]: 43%
- Population Fragmented Nuclei (%) [4]: 4%
- Population Healthy Nuclei (%) [4]: 31%
- Population Hoechst High Intensity Objects (%) [4]: 7%
- Population Membrane Permeable-Phenotype (%) [4]: 17%
- Population Mitochondria Different-Phenotype (%) [4]: 71%
- Population Mitotic Cells (%) [4]: 56%
- Population Normal (%) [4]: 92%
- Population Pyknosed Nuclei (%) [4]: 63%
- Population Tubulin-Different-Phenotype (%) [4]: 90%
- Total Cell Count [4]: 218
- Population Apoptotic (%) [5]: 28% and 21%
- Population Fragmented Nuclei (%) [5]: 11% and 14%
- Population Healthy Nuclei (%) [5]: 65% and 77%
- Population Hoechst High Intensity Objects (%) [5]: 10% and 5%
- Population Mitotic Cells (%) [5]: 71% and 78%
- Population Normal (%) [5]: 89% and 94%
- Total Cell Count [5]: 699 and 659
- Population Apoptotic (%) [6]: 8% and 3%
- Population Healthy Nuclei (%) [6]: 74%
- Population Hoechst High Intensity Objects (%) [6]: 2% and 3%
- Population Mitotic Cells (%) [6]: 91% and 96%
- Population Normal (%) [6]: 97% and 96%
- Total Cell Count [6]: 1013 and 3002
- Population Apoptotic (%) [7]: 69%
- Population Fragmented Nuclei (%) [7]: 20%
- Population Healthy Nuclei (%) [7]: 19%
- Population Hoechst High Intensity Objects (%) [7]: 23%
- Population Membrane Permeable-Phenotype (%) [7]: 0%
- Population Mitochondria Different-Phenotype (%) [7]: 94%
- Population Mitotic Cells (%) [7]: 30%
- Population Normal (%) [7]: 76%
- Population Pyknosed Nuclei (%) [7]: 60%
- Population Tubulin-Different-Phenotype (%) [7]: 94%
- Total Cell Count [7]: 260
- Population Apoptotic (%) [8]: 43%
- Population Fragmented Nuclei (%) [8]: 2%
- Population Healthy Nuclei (%) [8]: 31%
- Population Hoechst High Intensity Objects (%) [8]: 4%
- Population Membrane Permeable-Phenotype (%) [8]: 16%
- Population Mitochondria Different-Phenotype (%) [8]: 75%
- Population Mitotic Cells (%) [8]: 56%
- Population Normal (%) [8]: 95%
- Population Pyknosed Nuclei (%) [8]: 66%
- Population Tubulin-Different-Phenotype (%) [8]: 90%
- Total Cell Count [8]: 222
- Population Apoptotic (%) [9]: 70%
- Population Fragmented Nuclei (%) [9]: 26%
- Population Healthy Nuclei (%) [9]: 16%
- Population Hoechst High Intensity Objects (%) [9]: 23%
- Population Membrane Permeable-Phenotype (%) [9]: 3%
- Population Mitochondria Different-Phenotype (%) [9]: 96%
- Population Mitotic Cells (%) [9]: 29%
- Population Normal (%) [9]: 76%
- Population Pyknosed Nuclei (%) [9]: 57%
- Population Tubulin-Different-Phenotype (%) [9]: 93%
- Total Cell Count [9]: 268
- Population Apoptotic (%) [10]: 48%
- Population Fragmented Nuclei (%) [10]: 4%
- Population Healthy Nuclei (%) [10]: 64%
- Population Hoechst High Intensity Objects (%) [10]: 5%
- Population Membrane Permeable-Phenotype (%) [10]: 19%
- Population Mitochondria Different-Phenotype (%) [10]: 66%
- Population Mitotic Cells (%) [10]: 51%
- Population Normal (%) [10]: 94%
- Population Pyknosed Nuclei (%) [10]: 31%
- Population Tubulin-Different-Phenotype (%) [10]: 90%
- Total Cell Count [10]: 272

Source: ChEMBL document CHEMBL4689842, “EUbOPEN Chemogenomics Library wave 1” (2021)
